Reference: ChEMBL document CHEMBL3098028, “Synthesis and in vitro and in vivo pharmacological evaluation of new 4-aminoquinoline-based compounds” (ACS Med Chem Lett, 2013)
Converted amounts (≈) assume the structure as drawn.

Columns and labels:
[1] = Kinetic solubility of the compound in phosphate buffered saline at pH 7.4 after 2 hrs by HPLC analysis; assay type: physicochemical; conditions: read-out: Kinetic_solubility
Plasmodium falciparum [2] = assay: Antiplasmodial activity against chloroquine-sensitive Plasmodium falciparum 3D7 after 24 hrs by [3H]hypoxanthine incorporation assay; assay type: functional, organism-based
In short: (§1)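 Antiplasmodial testing was done at the Swiss Tropical and Public Health Institute. Chloroquine, the reference drug, was tested as its diphosphate salt.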

[3] = Kinetic solubility of the compound in 0.01 M HCl at pH 2 after 2 hrs by HPLC analysis; assay type: physicochemical; conditions: read-out: Kinetic_solubility
Plasmodium falciparum [4] = assay: Antiplasmodial activity against chloroquine-resistant Plasmodium falciparum K1 after 24 hrs by [3H]hypoxanthine incorporation assay; assay type: functional, organism-based; in short: as §1
Plasmodium falciparum [5] = assay: Resistance index, ratio of IC50 for chloroquine-resistant Plasmodium falciparum K1 to IC50 for chloroquine-sensitive Plasmodium falciparum 3D7; assay type: functional
Plasmodium falciparum [6] = assay: Antiplasmodial activity against chloroquine-resistant Plasmodium falciparum W2 after 24 hrs by [3H]hypoxanthine incorporation assay; assay type: functional, organism-based; in short: as §1
Plasmodium berghei = assay: Antimalarial activity against Plasmodium berghei ANKA infected in C57BL/6 mouse assessed as reduction in parasitemia at 15 mg/kg, po qd for 4 days measured on day 7 by light microscopic analysis relative to control; assay type: functional; parameters: scale not given: the % may be the effect or the level left
Cytochrome P450 1A2 = target: T1, Cytochrome P450 1A2 (Homo sapiens, UniProt P05177); assay: Inhibition of CYP1A2 in human liver microsomes assessed as phenacetin O-deethylation after 20 mins by LC-MS/MS analysis; assay type: ADME
T1 sequence (P05177 whole entry): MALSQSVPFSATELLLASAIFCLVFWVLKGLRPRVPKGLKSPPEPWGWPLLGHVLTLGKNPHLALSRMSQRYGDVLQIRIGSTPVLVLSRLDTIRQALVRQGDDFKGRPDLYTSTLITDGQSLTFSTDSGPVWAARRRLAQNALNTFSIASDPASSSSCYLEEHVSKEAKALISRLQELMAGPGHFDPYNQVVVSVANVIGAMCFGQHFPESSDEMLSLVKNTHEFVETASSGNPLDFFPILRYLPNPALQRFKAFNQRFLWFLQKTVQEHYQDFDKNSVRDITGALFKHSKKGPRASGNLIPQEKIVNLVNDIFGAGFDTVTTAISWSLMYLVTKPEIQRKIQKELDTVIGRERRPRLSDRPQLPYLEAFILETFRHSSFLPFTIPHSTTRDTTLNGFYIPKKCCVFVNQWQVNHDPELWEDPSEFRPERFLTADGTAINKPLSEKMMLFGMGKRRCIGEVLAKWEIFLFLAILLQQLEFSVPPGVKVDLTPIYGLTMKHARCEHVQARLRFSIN

Cytochrome P450 2B6 = target: T2, Cytochrome P450 2B6 (Homo sapiens, UniProt P20813); assay: Inhibition of CYP2B6 in human liver microsomes assessed as bupropion hydroxylation after 20 mins by LC-MS/MS analysis; assay type: ADME
T2 sequence (P20813 whole entry): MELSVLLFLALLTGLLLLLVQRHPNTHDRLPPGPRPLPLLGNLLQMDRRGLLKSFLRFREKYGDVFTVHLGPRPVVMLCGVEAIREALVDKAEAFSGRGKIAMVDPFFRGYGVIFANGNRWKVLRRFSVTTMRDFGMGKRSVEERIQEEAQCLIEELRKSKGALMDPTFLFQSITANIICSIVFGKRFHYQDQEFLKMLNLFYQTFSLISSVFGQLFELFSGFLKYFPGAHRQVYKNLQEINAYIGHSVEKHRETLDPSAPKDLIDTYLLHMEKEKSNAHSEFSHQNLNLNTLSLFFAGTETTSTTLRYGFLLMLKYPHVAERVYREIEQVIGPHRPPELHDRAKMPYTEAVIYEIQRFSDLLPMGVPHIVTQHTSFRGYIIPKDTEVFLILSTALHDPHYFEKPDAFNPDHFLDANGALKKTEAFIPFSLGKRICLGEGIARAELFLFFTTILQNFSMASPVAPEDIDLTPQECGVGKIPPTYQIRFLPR

Cytochrome P450 2C8 = target: T3, Cytochrome P450 2C8 (Homo sapiens, UniProt P10632); assay: Inhibition of CYP2C8 in human liver microsomes assessed as paclitaxel 6alpha-hydroxylation after 20 mins by LC-MS/MS analysis; assay type: ADME
T3 sequence (P10632 whole entry): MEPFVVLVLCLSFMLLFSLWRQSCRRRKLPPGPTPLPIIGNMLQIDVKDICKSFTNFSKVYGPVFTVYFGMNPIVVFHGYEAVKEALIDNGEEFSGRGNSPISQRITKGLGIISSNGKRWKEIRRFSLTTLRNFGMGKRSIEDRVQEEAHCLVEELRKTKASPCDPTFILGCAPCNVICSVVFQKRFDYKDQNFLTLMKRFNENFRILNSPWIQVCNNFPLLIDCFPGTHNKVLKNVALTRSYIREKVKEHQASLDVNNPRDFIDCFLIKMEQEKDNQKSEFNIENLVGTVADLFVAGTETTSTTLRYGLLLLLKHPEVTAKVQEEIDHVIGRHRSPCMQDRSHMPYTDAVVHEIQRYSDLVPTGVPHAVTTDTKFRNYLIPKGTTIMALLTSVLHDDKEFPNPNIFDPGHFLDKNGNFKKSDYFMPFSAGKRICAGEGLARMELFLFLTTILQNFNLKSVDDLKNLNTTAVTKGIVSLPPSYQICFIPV

Cytochrome P450 2D6 = Cytochrome P450 2D6 (Homo sapiens, UniProt P10635); assay: Inhibition of CYP2D6 in human liver microsomes assessed as bufuralol 1'-hydroxylation after 20 mins by LC-MS/MS analysis; assay type: ADME
Cytochrome P450 2D6, sequence (P10635 whole entry): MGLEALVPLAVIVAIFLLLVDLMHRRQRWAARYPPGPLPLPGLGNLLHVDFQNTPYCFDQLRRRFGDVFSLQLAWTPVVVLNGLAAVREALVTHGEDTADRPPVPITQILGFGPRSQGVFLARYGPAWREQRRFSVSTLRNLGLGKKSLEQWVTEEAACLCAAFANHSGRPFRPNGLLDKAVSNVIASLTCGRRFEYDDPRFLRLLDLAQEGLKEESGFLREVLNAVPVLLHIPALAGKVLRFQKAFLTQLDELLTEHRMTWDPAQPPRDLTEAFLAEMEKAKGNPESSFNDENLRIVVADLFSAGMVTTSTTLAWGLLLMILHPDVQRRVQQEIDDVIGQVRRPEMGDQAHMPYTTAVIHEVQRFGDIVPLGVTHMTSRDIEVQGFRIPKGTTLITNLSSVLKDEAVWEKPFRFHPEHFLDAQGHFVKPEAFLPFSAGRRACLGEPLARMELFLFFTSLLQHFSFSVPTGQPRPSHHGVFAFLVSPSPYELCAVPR

CHO = assay: Cytotoxicity against CHO cells; assay type: cell-based; conditions: Cricetulus griseus
Cytochrome P450 2A6 = target: T4, Cytochrome P450 2A6 (Homo sapiens, UniProt P11509); assay: Inhibition of CYP2A6 in human liver microsomes assessed as coumarin 7-hydroxylation after 20 mins by LC-MS/MS analysis; assay type: ADME
T4 sequence (P11509 whole entry): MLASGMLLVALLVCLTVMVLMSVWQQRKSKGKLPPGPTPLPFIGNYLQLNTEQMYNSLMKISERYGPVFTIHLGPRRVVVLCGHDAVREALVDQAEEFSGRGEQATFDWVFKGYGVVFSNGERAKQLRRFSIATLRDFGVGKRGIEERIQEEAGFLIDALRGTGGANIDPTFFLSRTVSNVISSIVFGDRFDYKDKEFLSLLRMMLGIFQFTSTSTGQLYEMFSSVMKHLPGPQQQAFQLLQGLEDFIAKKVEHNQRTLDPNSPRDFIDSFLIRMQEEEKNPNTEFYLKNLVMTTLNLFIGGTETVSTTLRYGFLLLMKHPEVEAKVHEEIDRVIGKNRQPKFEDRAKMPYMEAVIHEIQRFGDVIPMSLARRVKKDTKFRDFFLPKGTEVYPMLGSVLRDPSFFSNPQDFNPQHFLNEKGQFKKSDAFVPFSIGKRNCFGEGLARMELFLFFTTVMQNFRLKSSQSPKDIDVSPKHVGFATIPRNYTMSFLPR

Cytochrome P450 2C19 = Cytochrome P450 2C19 (Homo sapiens, UniProt P33261); assay: Inhibition of CYP2C19 in human liver microsomes assessed as S-mephenytoin 4'-hydroxylation after 20 mins by LC-MS/MS analysis; assay type: ADME
Cytochrome P450 2C19, sequence (P33261 whole entry): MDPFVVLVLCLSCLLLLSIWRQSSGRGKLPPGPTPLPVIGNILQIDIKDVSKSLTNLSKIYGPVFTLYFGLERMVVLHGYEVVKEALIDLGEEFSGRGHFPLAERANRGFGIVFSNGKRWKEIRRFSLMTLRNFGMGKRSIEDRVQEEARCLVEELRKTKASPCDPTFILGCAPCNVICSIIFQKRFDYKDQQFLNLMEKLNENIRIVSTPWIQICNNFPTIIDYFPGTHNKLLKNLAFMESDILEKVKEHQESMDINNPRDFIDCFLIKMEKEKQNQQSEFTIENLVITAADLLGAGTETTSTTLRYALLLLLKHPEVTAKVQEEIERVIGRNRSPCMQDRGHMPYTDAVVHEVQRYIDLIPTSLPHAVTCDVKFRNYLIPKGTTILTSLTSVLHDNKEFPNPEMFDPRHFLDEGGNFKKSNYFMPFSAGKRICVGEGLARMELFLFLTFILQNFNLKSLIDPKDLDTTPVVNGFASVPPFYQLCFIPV

Cytochrome P450 3A4 = Cytochrome P450 3A4 (Homo sapiens, UniProt P08684); assay: Inhibition of CYP3A4 in human liver microsomes assessed as midazolam 1'-hydroxylation and testosterone 6beta-hydroxylation after 20 mins by LC-MS/MS analysis; assay type: ADME
Cytochrome P450 3A4, sequence (P08684 whole entry): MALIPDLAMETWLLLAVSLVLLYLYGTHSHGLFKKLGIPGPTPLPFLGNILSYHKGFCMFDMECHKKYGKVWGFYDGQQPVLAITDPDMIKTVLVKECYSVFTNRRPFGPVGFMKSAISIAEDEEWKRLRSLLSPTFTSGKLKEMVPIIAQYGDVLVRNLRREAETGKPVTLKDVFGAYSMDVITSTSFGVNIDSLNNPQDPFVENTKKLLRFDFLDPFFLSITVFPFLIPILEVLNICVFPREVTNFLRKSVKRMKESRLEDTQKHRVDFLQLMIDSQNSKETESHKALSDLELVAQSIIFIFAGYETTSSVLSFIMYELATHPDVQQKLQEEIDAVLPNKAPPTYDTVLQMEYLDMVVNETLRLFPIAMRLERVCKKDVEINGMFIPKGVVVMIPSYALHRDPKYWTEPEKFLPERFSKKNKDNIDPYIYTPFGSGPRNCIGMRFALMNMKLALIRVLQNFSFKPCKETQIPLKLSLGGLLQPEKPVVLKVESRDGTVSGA

Cytochrome P450 2E1 = Cytochrome P450 2E1 (Homo sapiens, UniProt P05181); assay: Inhibition of CYP2E1 in human liver microsomes assessed as chlorzoxazone 6-hydroxylation after 20 mins by LC-MS/MS analysis; assay type: ADME
Cytochrome P450 2E1, sequence (P05181 whole entry): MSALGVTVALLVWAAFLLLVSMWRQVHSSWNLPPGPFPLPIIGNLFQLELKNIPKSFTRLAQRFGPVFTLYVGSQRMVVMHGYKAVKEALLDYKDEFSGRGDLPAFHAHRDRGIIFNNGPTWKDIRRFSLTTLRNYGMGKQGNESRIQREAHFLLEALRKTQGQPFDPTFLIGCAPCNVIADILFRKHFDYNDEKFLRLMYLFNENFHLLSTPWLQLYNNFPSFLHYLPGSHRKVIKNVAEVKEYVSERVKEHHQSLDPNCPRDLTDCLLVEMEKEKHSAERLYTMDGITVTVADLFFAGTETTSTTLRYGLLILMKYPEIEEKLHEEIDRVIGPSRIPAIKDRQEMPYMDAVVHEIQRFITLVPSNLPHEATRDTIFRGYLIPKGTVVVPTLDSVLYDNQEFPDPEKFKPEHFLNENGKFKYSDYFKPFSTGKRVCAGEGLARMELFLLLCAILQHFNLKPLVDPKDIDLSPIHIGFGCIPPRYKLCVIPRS

Cytochrome P450 2C9 = Cytochrome P450 2C9 (Homo sapiens, UniProt P11712); assay: Inhibition of CYP2C9 in human liver microsomes assessed as diclofenac 4'-hydroxylation after 20 mins by LC-MS/MS analysis; assay type: ADME
Cytochrome P450 2C9, sequence (P11712 whole entry): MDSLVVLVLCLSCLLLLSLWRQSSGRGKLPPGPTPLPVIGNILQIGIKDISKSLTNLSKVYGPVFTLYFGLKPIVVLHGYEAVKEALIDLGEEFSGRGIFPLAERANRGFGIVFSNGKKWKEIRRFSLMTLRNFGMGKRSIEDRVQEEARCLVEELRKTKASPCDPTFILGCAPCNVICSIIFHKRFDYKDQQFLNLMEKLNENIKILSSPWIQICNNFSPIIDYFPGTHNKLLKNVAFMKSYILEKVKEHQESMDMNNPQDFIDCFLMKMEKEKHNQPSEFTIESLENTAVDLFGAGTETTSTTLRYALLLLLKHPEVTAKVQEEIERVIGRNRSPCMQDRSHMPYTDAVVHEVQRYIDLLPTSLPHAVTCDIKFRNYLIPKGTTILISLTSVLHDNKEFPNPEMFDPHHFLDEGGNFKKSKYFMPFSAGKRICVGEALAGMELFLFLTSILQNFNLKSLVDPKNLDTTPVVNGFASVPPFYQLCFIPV

SMILES	solubility kinetic at 2 h [1]	IC50 (Plasmodium falciparum [2])	solubility kinetic at 2 h [3]	IC50 (Plasmodium falciparum [4])	Ratio IC50 (Plasmodium falciparum [5])	IC50 (Plasmodium falciparum [6])	other results
CC(C)(C)n1nnnc1C(NCCNc1ccnc2cc(Cl)ccc12)c1ccccc1 (configuration not stated)	111 µM (≈ 48.4 µg/mL)	5 nM	> 200 µM	38 nM	7.6	69 nM	–
CCN(CC)CCCC(C)Nc1ccnc2cc(Cl)ccc12 (configuration not stated) [CHLOROQUINE]	–	–	–	–	–	–	Activity (Plasmodium berghei): 90.6%
Cc1ccc(C(NCCNc2ccnc3cc(Cl)ccc23)c2nnn[nH]2)cc1 (configuration not stated)	–	–	–	17400 nM	–	–	–
Clc1ccc2c(NCCCNC(c3ccccc3)c3nnn[nH]3)ccnc2c1 (configuration not stated)	–	–	–	14300 nM	–	–	–
Cc1ccc(C(NCCNc2ccnc3cc(Cl)ccc23)c2nnnn2C(C)(C)C)cc1 (configuration not stated)	39.6 µM (≈ 17.8 µg/mL)	1 nM	127 µM (≈ 57.1 µg/mL)	2 nM	2	31.1 nM	IC50 (Cytochrome P450 1A2): > 20000 nM; IC50 (Cytochrome P450 2B6): > 20000 nM; IC50 (Cytochrome P450 2C8): 3980 nM; IC50 (Cytochrome P450 2D6): 9880 nM; IC50 (CHO): 185000 nM; IC50 (Cytochrome P450 2A6): > 20000 nM; IC50 (Cytochrome P450 2C19): > 20000 nM; IC50 (Cytochrome P450 3A4): 170 nM; IC50 (Cytochrome P450 2E1): > 20000 nM; IC50 (Cytochrome P450 2C9): 10300 nM
COc1ccc(C(NCCNc2ccnc3cc(Cl)ccc23)c2nnnn2C(C)(C)C)cc1 (configuration not stated)	–	3820 nM	–	155 nM	0.041	46 nM	–
Clc1ccc(C(NCCNc2ccnc3cc(Cl)ccc23)c2nnn[nH]2)cc1 (configuration not stated)	164 µM (≈ 67.9 µg/mL)	–	> 200 µM	2380 nM	–	–	–
